Lung fibro prol: blocks proliferation of human lung fibroblasts; 85,000 tested, 1.1% active; viability, % at 10 µM; LL 47 human lung fibroblast viability, ATP luminescence; stronger effect = lower value;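 active = viability at or below 50% in the single dose screen; inactive = viability above 50%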;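 note: compound exposure lasted 72 h before the ATP readout; 100% = median luminescence of untreated cell-only wells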
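Signal: luminescent ATP detection, CellTiter-Glo; assay system: LL 47 human lung fibroblasts; input: 1,150 cells/well; incubation: overnight cell rest, 72 h compound treatment at 37 °C; measure: % viability versus median cells-only luminescence; medium: IMEM growth medium with 15% fetal bovine serum; dosing: compound addition at 0.1% DMSO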
HCT116 bCat-KO: beta-catenin-lacking colon tumor cell growth suppression; 140,000 tested, 1.5% active; HCT116 beta-catenin knockout viability, CellTiter-Glo, 60 h; stronger effect = lower value; viability, % at 10 µM; AID 818;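 active = viability at or under a set limit, the compound median less 4 SD, cut at about 6% in these data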;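 note: 0% = Hyamine 1622 control at 20 µM and 100% = untreated cell control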
H69AR growth 86K: growth inhibitors of human H69AR lung tumor cells | H69AR lung tumor viability, ATP luminescence, 72 h; stronger effect = lower value | viability, % at 10 µM | 85,000 tested, 6% active;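 active = viability at or below 40%; inactive = viability above 40%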;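 note: multidrug resistant small cell line overexpressing MRP-1 efflux transporter; 100% = mean luminescence of untreated control wells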
HCT116 PTEN-null: growth suppressors of cells with PTEN tumor suppressor deletion. HCT116 PTEN-null viability, CellTiter-Glo, 60 h; stronger effect = lower value. viability, % at 10 µM. 140,000 tested, 1.2% active. AID 827;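 active = viability at or below a set limit, 4 SD under the median of all tested compounds, cut at about 3.7% in these data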;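 note: PTEN knockout HCT116 line with beta catenin targeted HCT116 as companion control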
HUVEC prolif 384: blocks proliferation of human endothelial cells | HUVEC proliferation, CellTiter-Glo luminescence, 72 h; stronger effect = lower value | viability, % at 10 µM (by protocol) | 86,000 tested, 1.1% active | AID 648;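 active = viability at or below 30%; inactive = viability above 30%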;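 note: 100% = median luminescence of DMSO-only cell control wells on each plate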
* hit, by the source's call; . = no result shown. The sample as a whole holds a higher share of hits than the screen did.

SMILES	Lung fibro prol	HCT116 bCat-KO	H69AR growth 86K	HCT116 PTEN-null	HUVEC prolif 384
CCCCOC(=O)n1c(=O)oc2ccccc21	101	101	59	102	76
COc1cc2nc(N3CCN(C(=O)c4ccco4)CC3)nc(N)c2cc1OC	22*	7	10*	5	87
c1ccc(N2CCN(c3nc(NCc4ccco4)c4ccccc4n3)CC2)cc1	.	2.4*	.	3.1*	.
COc1cccc(-c2nn(C)c3sc(C(=O)NCc4ccco4)cc23)c1	96	81	59	64	63
Cc1sc2nc3c4ccccc4c(NCc4ccco4)nn3c(=O)c2c1C	92	61	34*	61	82
CCN(CC)CCCNc1nc2cc(OC)c(OC)cc2c2nc(-c3cccnc3)nn12	71	1.7*	65	1.6*	76
Cn1c(C(=O)Nc2ccc3c(c2)OCCO3)cc2c(=O)n(C)c3ccccc3c21	104	66	21*	58	50
CCCn1c(SCC(=O)Nc2ccccc2Oc2ccccc2)n[nH]c1=O	102	92	52	95	103
O=C(CSc1nc2ccccc2o1)Nc1nc2ccc(Br)cc2s1	.	96	.	102	.
CCOC(=O)Cn1nnnc1C(CC)N(Cc1cccs1)Cc1cc2cc(C)ccc2[nH]c1=O (stereo not drawn)	101	55	72	52	86
COc1ccc(C(C[N+](=O)[O-])c2c(-c3ccccc3)cc3ccccn23)cc1 (stereo not drawn)	43*	3.3*	12*	1.9*	61
CN(Cc1cccc(Cl)c1Cl)c1ccc(S(=O)(=O)N2CCCCC2)cc1[N+](=O)[O-]	.	79	.	75	.
COc1ccc2cc(C(c3nnnn3Cc3ccccc3)N3CCCCCC3)c(=O)[nH]c2c1 (stereo not drawn)	100	.	67	.	85
CC(/C=C/C(=O)c1ccc(C)cc1)=C\c1ccccc1	.	75	.	76	.
c1cc2c(cc1C1CCCCC1)c1c3n2CCN=C3CCC1	66	2.1*	0.2*	10	2.1*
CCOC(=O)c1cc2nc(-c3ccco3)cc(C(F)(F)F)n2n1	90	97	70	96	88
COc1ccccc1C(=O)Nc1ccc(S(=O)(=O)N2CCc3ccccc32)cc1	107	83	95	79	107
Cc1ccc(C(=O)C[n+]2cc(Br)cc(Br)c2)cc1[N+](=O)[O-]	.	85	.	88	.
COc1ccc(-c2nnn(CC(=O)N(Cc3cccs3)C(C)C(=O)NC3CCCC3)n2)cc1OC (stereo not drawn)	92	69	105	83	91
COc1ccc(C2=Nn3c(nnc3C3CCCCC3)SC2)cc1OC	41*	60	15*	55	82
CCOc1ccc(CCNC(=O)COC(=O)/C=C/c2ccc(OCC#N)c(OC)c2)cc1OCC	.	102	.	105	.
O=C(/C=C/c1ccco1)NC(=S)Nc1ccc(O)c(-c2nc3ccccc3s2)c1	.	2.2*	.	8	.
Cc1cccc(C)c1NC(=O)NC1(C(=O)NCCCN2CCOCC2)CCCCC1	98	92	81	97	94
CCOc1cc(N2CCOCC2)c(OCC)cc1NS(=O)(=O)c1ccc(Cl)s1	.	11	20*	11	58
Cc1cccc(-n2c(SCC(=O)Nc3ccc4c(c3)OCO4)nnc2-c2ccoc2C)c1	59	98	9.2*	92	48
SMILES	Lung fibro prol	HCT116 bCat-KO	H69AR growth 86K	HCT116 PTEN-null	HUVEC prolif 384
COc1cc2c(cc1OC)CN(c1nc(CN3CCOCC3)nc3sc4c(c13)CCCC4)CC2	.	30	.	3.1*	.
COc1cc(/C=N\n2cnnc2)ccc1OCC(=O)Nc1ccc(C)cc1	94	89	84	76	90
COC(=O)/C=C1/S/C(=N/N=C/c2ccc(N(C)C)cc2)NC1=O	.	82	.	93	.
O=C(CSc1nnc(Cc2cccs2)n1C1CCCCC1)N1CCCc2ccccc21	101	73	34*	64	71
Cc1ccc2nc(NC(=O)CSc3nncc(=O)n3N)sc2c1	.	85	.	67	.
C=C(CCC(=O)c1ccccc1)C(=O)c1ccccc1	.	0.4*	.	0.5*	.
Nc1ccc2nc(-c3ccccc3)[nH]c2c1	100	81	33*	87	86
CC(C)(C)c1ccc(OCCNC(=S)NC(=O)c2cccnc2)cc1	.	82	.	84	.
Oc1ccc(Br)cc1-c1cc(-c2ccccc2)n[nH]1	71	13	6.3*	19	27*
Cc1ccc(N(CC(O)Cn2c3ccccc3c3ccccc32)S(C)(=O)=O)c(C)c1 (stereo not drawn)	90	66	17*	53	61
CCCC1=C(C(=O)OCC)C(/C=C/c2ccccc2)n2ncnc2N1 (stereo not drawn)	43*	30	19*	32	62
CSc1c(CC(=O)Nc2ccccc2)n(Cc2ccccc2)c2ccccc12	.	77	.	76	.
COc1ccc(-c2nn(C)c3sc(C(=O)NCc4ccco4)cc23)cc1OC	107	114	75	101	97
COc1ccc(/C=C/C(O)=C2/C(=O)N(C)C3(C)CC2c2ccccc2O3)cc1 (stereo not drawn)	76	1.8*	3.0*	1.4*	82
OC1CCN(c2c3c(nc4cc(-c5cccc(F)c5)nn24)CCCC3)CC1	98	74	95	61	74
CCC(=O)N1CCN(CCN=CC2=C(O)CC(c3ccc(OC)cc3)CC2=O)CC1 (stereo not drawn)	.	97	.	106	.
CC1=C(C(=O)Nc2ccccc2)C(c2ccc(C)o2)n2c(s/c(=C/c3ccccc3)c2=O)=N1 (stereo not drawn)	91	64	23*	60	79
CCn1cc([N+](=O)[O-])c(C(=O)N2N=C(c3ccc4ccccc4c3)CC2c2ccccc2O)n1 (stereo not drawn)	80	3.2*	86	5	15*
Cc1nc2cc(NC(=O)CCS(=O)(=O)c3ccccc3)ccc2s1	.	94	.	106	.
CCCCn1cnc(C(=O)OCC)c1N	.	106	.	97	.
C[C@](N)(Cc1ccc(O)c(O)c1)C(=O)O	100	6.1*	94	18	103
CC(C)CCn1c(O)c(N=Nc2ccccn2)c2ccccc21	.	89	.	89	.
CCOC(=O)CC(=O)CSc1nc2ccc(C)cc2cc1C#N	96	31	3.2*	25	100
COC(=O)c1ccc(NC(=O)c2ccc3c(c2)OCO3)cc1	95	81	79	87	90
Cc1ccc(Nc2nc3ccccc3nc2-n2nc(C)cc2C)cc1	104	88	92	78	116
SMILES	Lung fibro prol	HCT116 bCat-KO	H69AR growth 86K	HCT116 PTEN-null	HUVEC prolif 384
CCC(c1nnnn1CCc1ccccc1)N(Cc1ccco1)Cc1cc2cc(C)cc(C)c2[nH]c1=O (stereo not drawn)	83	12	26*	6	82
CCNC(=S)N(Cc1cccs1)Cc1cc2cc(OCC)ccc2[nH]c1=O	.	76	.	82	.
COc1nc(Nc2nc3ccccc3c(=O)[nH]2)nc2ccc(C)cc12	6.7*	.	14*	.	2.6*
COc1ccc2cc(CCNC(=O)c3c(-c4ccccc4Cl)noc3C)c(=O)[nH]c2c1	102	94	90	98	100
Cc1ccc(-c2cc(-c3ccc(C)o3)nc(N)c2C#N)cc1	96	64	37*	73	80
COc1cccc(-c2nc(CS(=O)(=O)CC(=O)Nc3c(C)cccc3C)c(C)o2)c1	92	96	14*	100	79
CCn1cc(C2C3=C(CC(C)(C)CC3=O)N(c3ccccc3)C3=C2C(=O)CC(C)(C)C3)c(C)n1	.	92	.	97	.
O=C1NN(c2ccc(Cl)c(Cl)c2)C(=O)/C1=C/c1cccc(OC(=O)c2cccs2)c1	93	100	5.4*	105	51

Assay outcomes (PubChem BioAssay)
